Experimental data collected from several papers.
Lines come from different studies, so protocols differ.
Target: Histone deacetylase 1 (HDAC1, Homo sapiens, UniProt Q13547)

O=C(NO)c1ccc(NC(=O)C2(c3ccc(C(F)(F)F)c(F)c3)CCCC2)cc1  IC50 (enzyme activity, inhibitor): 0.222 µM
C=CCC[C@@H]1NC(=O)[C@H]2CCCN2C(=O)[C@H](Cc2ccccc2)NC(=O)C(C)(C)NC1=O  IC50 (enzyme activity, inhibitor): > 300 µM
CCCC[C@H](NC(=O)C1CN(C)C1)c1ncc(-c2cc3ccccc3nc2OC)[nH]1  IC50 (enzyme activity, inhibitor): 0.068 µM
O=C(NO)c1ccc(NC(=O)C2(c3ccccc3)CCOCC2)c(F)c1  IC50 (enzyme activity, inhibitor): 0.073 µM
CCCON(Cc1ccc(C(=O)NO)cc1)C(=O)Nc1ccc(N(C)C)cc1  IC50 (enzyme activity, inhibitor, fluorescence): 0.715 µM
O=C(CCCCCCC(=O)Nc1ccc([C@H]2O[C@@H](CSc3nc(-c4ccccc4)c(-c4ccccc4)o3)C[C@@H](c3ccc(CO)cc3)O2)cc1)NO  Kd (cell-free assay): > 30.2 µM
Cc1nc2ccccc2n1Cc1ccc(C(=O)NO)cn1  IC50 (enzyme activity, inhibitor): 27.9 µM
CCCON(Cc1ccc(C(=O)NO)cc1)C(=O)Nc1ccccc1  IC50 (enzyme activity, inhibitor, fluorescence): 0.742 µM
CC(C)C[C@H]1CC(=O)N[C@@H](C)C(=O)N[C@@H](CCCCCC(=O)O)C(=O)N[C@@H](Cc2c[nH]c3ccccc23)C(=O)N1  IC50 (enzyme activity, inhibitor): 0.1 µM
C/C=C1\NC(=O)[C@H]2CSSCC/C=C/[C@H](CC(=O)N[C@H](C(C)C)C(=O)N2)OC(=O)[C@H](C(C)C)NC1=O  Kd (cell-free assay): 0.00317 µM
CCC[C@H](NC(=O)C1CN(C)C1)c1ncc(-c2cc3ccccc3nc2OC)[nH]1  IC50 (enzyme activity, inhibitor, fluorescence): 0.28 µM
O=C(NO)c1ccc(NC(=O)C2(c3ccc(Cl)cc3)CCCC2)c(F)c1  IC50 (enzyme activity, inhibitor): 0.774 µM
